Data on 15 compounds can be found in ChEMBL document CHEMBL4813968, “Synthesis and evaluation of 3'-fluorinated 7-deazapurine nucleosides as antikinetoplastid agents” (Eur J Med Chem, 2021).

pEC50: −log10 of the molar value.

Series [1] deals with Trypanosoma brucei brucei. In words: Antitrypanosomal activity against Trypanosoma brucei brucei assessed as parasite growth inhibition. It is filed as functional, organism-based.
Series [2] can be described thus: Selectivity index, ratio of EC50 for cytotoxicity against mouse primary macrophage to EC50 for antileishmanial activity against Leishmania infantum MHOM/MA(BE)/67 infected in mouse primary peritoneal macrophages. In kind it is toxicity. Particulars: read-out: Ratio EC50.
Series [3] has as its system Macrophage. Description: Cytotoxicity against mouse primary macrophage cells assessed as reduction in cell viability. It is filed as cell-based. The procedure, abridged:
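Macrophage toxicity was scored microscopically within the L. infantum assays, using cell detachment, lysis and granulation. At least 500 cells over adjacent fields were scored semi-quantitatively, and CC₅₀ was taken from % reduction in normal cells versus untreated controls.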

In series [4] the test system is Leishmania infantum. Description: Antileishmanial activity against Leishmania infantum MHOM/MA(BE)/67 infected in mouse primary peritoneal macrophages treated 2 hrs post-infection and incubated for 5 days by Giemsa staining based microscopic analysis. The note with it: MHOM/MA(BE)/67, Peritoneal macrophage. It is filed as functional, organism-based. The procedure, abridged:
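Peritoneal macrophages from mice, harvested 2 days after 2% potato starch stimulation, infected after 48 h with L. infantum in supplemented RPMI-1640 with 5% FCS. Compounds were added 2 h post-infection as a 10-point 4-fold dilution series, final DMSO <1%, and incubated 5 days at 37 °C, 5% CO₂. Amastigotes per macrophage were counted after 10% Giemsa staining, and IC₅₀ was taken from % reduction versus untreated-infected controls.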

Series [5] can be described thus: Selectivity index, ratio of EC50 for cytotoxicity against human MRC5 cells to EC50 for antitrypanosomal activity against Trypanosoma cruzi Tulahuen CL2 infected in human MRC5 cells. In kind it is toxicity, cell-based. Particulars: read-out: Ratio EC50. The procedure, abridged: (§1)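 Selectivity index is the MRC-5 EC₅₀ divided by the parasite EC₅₀.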
Series [6] concerns MRC5. Description: Cytotoxicity against human MRC5 cells assessed as reduction in cell viability after 3 days by resazurin dye based fluorimetric analysis. Particulars: MRC5, 72 h. The procedure, abridged:
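MRC-5_SV2 cells, 1.5×10⁵ cells/mL in MEM with Earl's salts, L-glutamine, NaHCO₃ and 5% inactivated FCS, were exposed 3 days at 37 °C, 5% CO₂ to a 10-point 4-fold dilution series, final DMSO <1%. Resazurin was added for 4 h, fluorescence read at ex 550/em 590 nm, and IC₅₀ derived versus untreated and medium controls.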

The subject of series [7] is Trypanosoma cruzi. In words: Antitrypanosomal activity against Trypanosoma cruzi Tulahuen CL2 infected in human MRC5 cells assessed as inhibition of parasite growth incubated for 7 days by chlorophenol red-fl-D-galactopyranoside based spectrophotometric analysis. In kind it is functional, organism-based. Particulars: Tulahuen CL2, MRC5, 168 h. The procedure, abridged: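 T. cruzi Tulahuen CL2 β-galactosidase strain was maintained on MRC-5_SV2 cells. Wells held 4×10³ cells plus 4×10⁴ parasites with a 10-point 4-fold compound series, final DMSO <1%. After 7 days at 37 °C, 5% CO₂, substrate was added and absorbance read at 540 nm after 4 h at 37 °C. IC₅₀ was taken from % reduction versus infected and uninfected controls.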

Series [8] relates to Trypanosoma brucei rhodesiense. In words: Antitrypanosomal activity against Trypanosoma brucei rhodesiense assessed as parasite growth inhibition. In kind it is functional, organism-based.
Series [9] can be described thus: Selectivity index, ratio of EC50 for human MRC5 cells to EC50 for antitrypanosomal activity against Trypanosoma brucei brucei. It is filed as toxicity. The note with it: read-out: Ratio EC50. In a few lines:
as §1

A short description of series [10]: Selectivity index, ratio of EC50 for human MRC5 cells to EC50 for antitrypanosomal activity against Trypanosoma brucei rhodesiense. In kind it is toxicity. Particulars: read-out: Ratio EC50. In a few lines: as §1

Turning to `Nc1ncnc2c1ccn2[C@@H]1O[C@H](CO)[C@@H](F)[C@H]1O`, the pEC50 was 4.65 in series [1]; < 4.19 in series [3]; 4.63 in series [4]; < 4.19 in series [6]; 5.04 in [7]; 5.83 in series [8]. Besides, the selectivity ratio was > 2 in [2], > 7 in [5], > 2 in series [9] and > 44 in [10].
With `Nc1ncnc2c1c(I)cn2[C@@H]1O[C@H](CO)[C@@H](F)[C@H]1O`, the negative-log EC50 (pEC50) in series [1] is 7.49; in series [3], 4.66; in [4] it was 5.63; in series [6], 5.18; in series [7], 7.41; in series [8] it was 8.11. In addition, the selectivity ratio came out at 9 in [2], 170 in series [5], 201 in [9] and 826 in series [10].
Consider `Nc1ncnc2c1c(Cl)cn2[C@@H]1O[C@H](CO)[C@@H](F)[C@H]1O`, for which the negative logarithm of the EC50 (pEC50) in [1] was 6.89; in series [3], 6.89; in series [4] it was 7.05; in series [6], 4.86; in series [7], 7.15; in [8], 7.51. Besides, the selectivity ratio was determined as 1 in series [2], 194 in series [5], 108 in series [9] and 448 in series [10].
Regarding `Cc1cn([C@@H]2O[C@H](CO)[C@@H](F)[C@H]2O)c2ncnc(N)c12`, the pEC50 in [1] is 6.02; in series [3], < 4.19; in series [4], 4.42; in series [6], < 4.19; in series [7] it was 4.88; in series [8], 6.68. Besides, the selectivity ratio was > 2 in series [2], > 5 in [5], > 67 in series [9] and > 312 in series [10].
Take `C=Cc1cn([C@@H]2O[C@H](CO)[C@@H](F)[C@H]2O)c2ncnc(N)c12`: the negative-log EC50 (pEC50) is 6.09 in series [1]; < 4.19 in series [3]; 4.41 in series [4]; 4.69 in [6]; 6.19 in series [7]; 6.47 in series [8]. For the same compound, the selectivity ratio in series [2] is > 1; in series [5], 31; in series [9] it was 25; in series [10], 59.
As to `Nc1ncnc2c1c(-c1ccc(Cl)cc1)cn2[C@@H]1O[C@H](CO)[C@@H](F)[C@H]1O`, the pEC50 in series [1] was 5.15; in series [3] it was 4.49; in series [4], 4.90; in [6] it was 4.77; in series [7] it was 6.13; in series [8] it was 5.29. The selectivity ratio turned out to be 3 in series [2], 23 in [5], 2 in series [9] and 2 in [10].
In the case of `Nc1ncnc2c1c(-c1ccc(Cl)c(Cl)c1)cn2[C@@H]1O[C@H](CO)[C@@H](F)[C@H]1O`, the pEC50 is 5.57 in [1]; 5.10 in series [3]; 5.55 in series [4]; 5.38 in series [6]; 6.66 in series [7]; 5.81 in series [8]. Besides, the selectivity ratio stood at 3 in series [2], 19 in series [5], 1 in series [9] and 2 in series [10].
Regarding `Nc1ncnc2c1c(Br)cn2[C@@H]1O[C@H](CO)[C@H](F)[C@H]1O`, the negative-log EC50 (pEC50) is 7.49 in [1]; 4.70 in series [3]; 5.09 in series [4]; 6.12 in series [6]; 5.13 in series [7]; 8.31 in series [8]. The selectivity ratio is 2 in series [2], < 1 in [5], 23 in series [9] and 152 in series [10].
Regarding `Nc1ncnc2c1c(-c1ccc(Cl)cc1)cn2[C@@H]1O[C@H](CO)[C@H](F)[C@H]1O`, the pEC50 was 5.28 in series [1]; 5.10 in [3]; 5.30 in series [4]; 4.66 in [6]; 6.77 in series [7]; 5.64 in series [8]. Also, the selectivity ratio in series [2] came out at 1; in series [5] it was 130; in [9], 4; in [10] it was 10.
In the case of `NC(=O)c1cn([C@@H]2O[C@H](CO)[C@@H](F)[C@H]2O)c2ncnc(N)c12`, the negative-log EC50 (pEC50) in series [1] was 5.63; in series [3], 4.49; in series [4] it was 4.49; in series [6], 5.62; in series [7], 5.15; in series [8], 6.92. In addition, the selectivity ratio is 1 in series [2], < 1 in series [5], 1 in series [9] and 20 in series [10].
Turning to `Nc1ncnc2c1c(-c1ccccc1)cn2[C@@H]1O[C@H](CO)[C@@H](F)[C@H]1O`, the pEC50 in series [1] is 4.49; in series [3] it was < 4.19; in series [4], 4.29; in series [6], < 4.19; in [7], 5.04; in series [8], 4.49. The selectivity ratio in [2] is 1; in series [5] it was > 7; in [9], > 2; in series [10] it was > 1.
With `COc1ccc(-c2cn([C@@H]3O[C@H](CO)[C@@H](F)[C@H]3O)c3ncnc(N)c23)cc1`, the negative-log EC50 (pEC50) is 4.36 in series [1]; 4.49 in series [3]; 4.49 in [4]; 4.85 in series [6]; 5.06 in series [7]; 4.59 in [8]. The selectivity ratio in [2] is 1; in series [5], 2; in series [9] it was < 1; in [10], < 1.
On to `C#Cc1cn([C@@H]2O[C@H](CO)[C@@H](F)[C@H]2O)c2ncnc(N)c12`, for which the pEC50 in series [1] is 7.40; in [3], 6.89; in [4] it was 6.89; in [6], 6.80; in series [7] it was 7.40; in series [8] it was 7.70. In addition, the selectivity ratio stood at 1 in series [2], 4 in series [5], 4 in series [9] and 7 in [10].
With `Nc1ncnc2c1c(-c1ccc(Cl)c(Cl)c1)cn2[C@@H]1O[C@H](CO)[C@H](F)[C@H]1O`, the negative logarithm of the EC50 (pEC50) in [1] was 5.63; in series [3], 5.10; in series [4], 5.41; in series [6], 5.13; in [7], > 6.68; in [8], 5.76. The selectivity ratio in series [2] stood at 2; in series [5] it was 35; in [9], 3; in series [10], 4.
Turning to `Nc1ncnc2c1ncn2[C@@H]1O[C@H](CO)[C@@H](F)[C@H]1O`, the pEC50 in series [1] was 7.49; in series [3], < 4.49; in series [4], 4.56; in series [6] it was 5.31; in series [7], 6.26; in series [8] it was 7.77. The selectivity ratio in series [2] is > 2; in [5], 9; in series [9] it was 154; in [10] it was 296.

Broadly, the pEC50 is −log10 of the EC50, conventionally taken in molar units.
